Experimental findings from ChEMBL document CHEMBL2321721 (ACS Med Chem Lett, 2013) are described below.

Calls of active or inactive are those of the source. The rule behind the calls is not given here.

Data set [1] has as its system MCF7. Nature of the data set: Decrease in cyclin D1 level in human PMA-stimulated MCF7 cells at 100 uM pretreated for 2 hrs prior to PMA addition measured after 20 mins by immunoblot analysis. It is filed as functional, cell-based. Put shortly: (§1)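 MCF-7 cells pretreated with inhibitor or vehicle, then stimulated with PMA or treated with DMSO vehicle. Lysates analysed by immunoblotting for eEF2 phosphorylation and other RSK biomarkers. Inhibitor concentrations were 100 μM or 25 μM.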

Data set [2] in a line: Partition coefficient, log P of the compound. It is filed as physicochemical. The conditions noted are these: octanol/water.
For another data set, the system named is Plasma. Nature of the data set: Cmax in CD1 mouse plasma at 2.5 mg/kg, ip. Conditions: in vivo. On the set-up: dose 2.5 mg/kg, route intraperitoneal. The data set is classed as ADME, organism-based. The procedure, abridged:
(§2)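 Male CD-1 mice given a single dose, 1 mg/kg iv or 2.5 mg/kg ip, in 1:1:15 Cremophor:EtOH:phosphate-buffered saline carrier. Plasma concentrations measured. AUC extrapolated to infinity and normalized to dose in mg/kg. C0 is maximum plasma concentration extrapolated to t = 0. Cmax is the observed maximum plasma concentration.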

Data set [3] in a line: Half life in CD1 mouse at 1 mg/kg, iv. It is filed as ADME, organism-based. On the set-up: dose 1 mg/kg, route intravenous. The conditions noted are these: in vivo. Put shortly:
as §2

A short description of data set [4]: Half life in CD1 mouse at 2.5 mg/kg, ip. The data set is classed as ADME, organism-based. On the set-up: dose 2.5 mg/kg, route intraperitoneal. The conditions noted are these: in vivo. Put shortly:
as §2

A short description of data set [5]: Initial plasma concentration in CD1 mouse at 1 mg/kg, iv. The data set is classed as ADME, organism-based. On the set-up: dose 1 mg/kg, route intravenous. The procedure, abridged:
as §2

The subject of data set [6] is Mus musculus. Kind of data set: Dose normalized AUC in CD1 mouse at 2.5 mg/kg, ip. It is filed as ADME, organism-based. On the set-up: dose 2.5 mg/kg, route intraperitoneal. Conditions: in vivo. Put shortly:
as §2

The subject of data set [7] is Mus musculus. Kind of data set: Dose normalized AUC in CD1 mouse at 1 mg/kg, iv. The data set is classed as ADME, organism-based. Details: dose 1 mg/kg, route intravenous. The conditions noted are these: in vivo. Put shortly:
as §2

For data set [8], the target named is T1, Ribosomal protein S6 kinase alpha-3 (Homo sapiens, UniProt P51812). Conditions: MCF7, 100 uM.
For data set [9], the target named is T1, Ribosomal protein S6 kinase alpha-3. Conditions: MCF7, 100 uM. The source holds these as a separate data set.
For data set [10] the target is unchanged. Nature of the data set: Inhibition of recombinant RSK2 (unknown origin) expressed in baculovirus infected Sf9 cells assessed as decrease in substrate phosphorylation using GST-fusion protein containing ERalpha-Ser167 sequence-RLASTND as substrate by chemiluminescence analysis.
Data set [11] has the same target. Nature of the data set: Inhibition of RSK2 in human PMA-stimulated MCF7 cells assessed as decrease in expression of 27kDa protein harboring (Lys/Arg)X(Lys/Arg)XX(pSer/pThr) motif at 25 uM pretreated for 24 hrs prior to PMA addition measured after 20 mins immunoblot analysis. It is filed as cell-based. Put shortly:
as §1
Background: In western blotting, separated proteins are transferred to a membrane and probed.

In data set [12] the test system is MCF7. Kind of data set: Decrease in cyclin D1 level in human PMA-stimulated MCF7 cells at 25 uM pretreated for 24 hrs prior to PMA addition measured after 20 mins by immunoblot analysis. It is filed as functional, cell-based. The procedure, abridged:
as §1

Another data set has as its system MCF-10A. Nature of the data set: Inhibition of human MCF10A cell proliferation assessed as decrease in ATP content after 48 hrs by CellTiter-GloTM assay. It is filed as cell-based. Put shortly:
(§3)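 Compounds added at time 0 to MCF-7 or MCF-10A cells at various concentrations, 25 μM or lower. Proliferation read as ATP content after 48 h of treatment, expressed as fold proliferation as a percentage of vehicle-treated cells. n = 3 in quadruplicate, SD, Student's t test.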

Data set [13] has as its target T1, Ribosomal protein S6 kinase alpha-3. Nature of the data set: Inhibition of RSK2 in human MCF7 cells assessed as reduction of PMA-induced decrease in EF2 kinase phosphorylation at 25 uM pretreated for 24 hrs prior to PMA addition measured after 20 mins by immunoblot analysis. It is filed as cell-based. The procedure, abridged:
as §1

Data set [14] relates to MCF7. Kind of data set: Inhibition of human MCF7 cell proliferation assessed as decrease in ATP content at 25 uM after 48 hrs by CellTiter-GloTM assay relative to SL0101. The data set is classed as functional. The conditions noted are these: MCF7, 48 h. Put shortly:
as §3
On the technique in general: Cellular ATP, detected with luciferase, serves as a proxy for viable cell number.

In data set [15] the target is T1, Ribosomal protein S6 kinase alpha-3. Nature of the data set: Ratio of SL0101 IC50 to compound IC50 for recombinant RSK2 (unknown origin) expressed in baculovirus infected Sf9 cells by chemiluminescence analysis.

T1 sequence (P51812 whole entry): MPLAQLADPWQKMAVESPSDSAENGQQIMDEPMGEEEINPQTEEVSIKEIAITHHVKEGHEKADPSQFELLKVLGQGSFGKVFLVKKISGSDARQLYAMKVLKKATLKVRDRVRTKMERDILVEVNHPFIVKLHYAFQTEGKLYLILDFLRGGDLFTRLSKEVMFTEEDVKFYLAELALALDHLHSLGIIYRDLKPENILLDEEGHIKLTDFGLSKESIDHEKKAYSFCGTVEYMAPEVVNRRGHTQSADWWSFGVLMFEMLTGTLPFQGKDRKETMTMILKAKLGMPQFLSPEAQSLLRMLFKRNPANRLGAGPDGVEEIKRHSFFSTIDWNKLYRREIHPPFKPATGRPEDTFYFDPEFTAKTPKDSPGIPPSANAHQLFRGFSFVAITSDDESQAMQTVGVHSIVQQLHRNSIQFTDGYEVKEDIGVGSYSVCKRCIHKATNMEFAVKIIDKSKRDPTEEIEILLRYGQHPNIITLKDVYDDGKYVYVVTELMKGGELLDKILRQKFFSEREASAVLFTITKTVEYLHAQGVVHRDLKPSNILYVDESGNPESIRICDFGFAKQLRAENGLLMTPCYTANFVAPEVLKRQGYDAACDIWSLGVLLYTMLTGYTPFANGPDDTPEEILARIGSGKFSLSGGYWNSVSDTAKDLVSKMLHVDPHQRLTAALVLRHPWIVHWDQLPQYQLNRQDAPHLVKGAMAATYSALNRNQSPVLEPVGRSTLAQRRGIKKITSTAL

What is called inhibition is the share of the control response that was lost under treatment. The term logP denotes the decadic logarithm of the partition coefficient of the neutral form, usually between octanol and water. A higher logP goes with higher lipophilicity. By Cmax is commonly meant the peak of the concentration-time curve. For orientation: half-life means how long it takes for the measured level to halve. Read a low half-life as fast loss. As for `CC(=O)O[C@@H]1[C@@H](OC(C)=O)[C@@H](O)[C@H](Oc2c(-c3ccc(O)cc3)oc3cc(O)cc(O)c3c2=O)O[C@H]1C`, the inhibition entry (with MCF7 [1]; in [8]; in [9]) was “Active” in each case. The compound also showed a log partition coefficient (logP) in [2] of 2.11. Moreover, the Cmax in the data set on Plasma stood at 1851 ng/mL. Besides, the results for the half-life in data set [3] and in [4] were 9 min and 24 min, respectively. Moreover, in data set [5], the C0 amounted to 291 ng/mL. For the same compound, the figures for the AUC/dose in the data set with Mus musculus [6] and in the data set on Mus musculus [7] were 1023 ng·kg·h/mL/mg and 38.7 ng·kg·h/mL/mg, respectively.

In general, IC50 refers to the concentration that gives 50% inhibition. Regarding `CCC[C@@H]1O[C@@H](Oc2c(-c3ccc(O)cc3)oc3cc(O)cc(O)c3c2=O)[C@H](O)[C@H](O)[C@H]1OC(C)=O`, in [2], the logP stood at 2.9. For the same compound, in data set [10], the IC50 was 1.5 µM.

For `CCC[C@@H]1O[C@@H](Oc2c(-c3ccc(O)cc3)oc3cc(O)cc(O)c3c2=O)[C@H](OC(C)=O)[C@H](O)[C@H]1OC(C)=O`, the logP in data set [2] came out at 3.39. In addition, the IC50 in data set [10] was 0.62 µM.

Regarding `CC[C@@H]1O[C@@H](Oc2c(-c3ccc(O)cc3)oc3cc(O)cc(O)c3c2=O)[C@H](O)[C@H](O)[C@H]1O`, in data set [2], the logP worked out at 1.64. Besides, in data set [10], the IC50 came to 1.51 µM.

Turning to `CCC[C@@H]1O[C@@H](Oc2c(-c3ccc(O)cc3)oc3cc(O)cc(O)c3c2=O)[C@H](O)[C@H](O)[C@H]1O`, the logP in [2] is 2.2.

Consider `CCC[C@@H]1O[C@@H](Oc2c(-c3ccc(O)cc3)oc3cc(O)cc(O)c3c2=O)[C@H](O)[C@H](OC(C)=O)[C@H]1OC(C)=O`, for which the inhibition result (in [11]; in the data set with MCF7 [12]; in data set [13]) was “Active” in each case. Also, the Activity result with MCF-10A is “Non-toxic”. In data set [2], the logP was 3.17. Besides, the inhibition at 25 µM in the data set on MCF7 [14] amounted to 50%. Also, the Ratio IC50 in [15] was greater than 40.

In [2], `CCC[C@@H]1O[C@@H](Oc2c(-c3ccc(O)cc3)oc3cc(O)cc(O)c3c2=O)[C@H](OC(C)=O)[C@H](OC(C)=O)[C@H]1OC(C)=O` showed a logP of 3.87. For the same compound, the concentration for half-maximal inhibition (IC50) in data set [10] turned out to be 1.77 µM.

On to `CC(C)C[C@@H]1O[C@@H](Oc2c(-c3ccc(O)cc3)oc3cc(O)cc(O)c3c2=O)[C@H](O)[C@H](O)[C@H]1O`, for which the logP in [2] was found to be 2.41.
